This is an account of results in ChEMBL document CHEMBL3232847, “Discovery of 6-phenylpyrimido[4,5-b][1,4]oxazines as potent and selective acyl CoA:diacylglycerol acyltransferase 1 (DGAT1) inhibitors with in vivo efficacy in rodents” (J Med Chem, 2014).

Calls of active or inactive are those of the source.

Data set [1] can be described thus: AUC in Sprague-Dawley rat at 30 mg/kg, po. Type of data set: ADME, organism-based. The arrangement: dose 30 mg/kg, route oral. The settings on record: plasma.
Data set [2] relates to Rattus norvegicus. Briefly: Toxicity in Sprague-Dawley rat assessed as change in clinical parameters at 30 mg/kg, po by 14-day multiple-dose toxicity study. Type of data set: organism-based. Details: dose 30 mg/kg, route oral. The settings on record: in vivo. The essentials:
(§1)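 Sprague−Dawley rats were dosed po once daily for 14 days. Clinical and histopathological findings were assessed, and plasma AUC was recorded for each dose.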

The nature of data set [3]: Half life in rhesus monkey at 0.2 mg/kg, iv. In kind it is ADME, organism-based, Macaca mulatta. The settings on record: in vivo. The arrangement: dose 0.2 mg/kg, route intravenous.
Data set [4] concerns the target T1, Sterol O-acyltransferase 2 (Homo sapiens) (UniProt O75908).
T1 sequence (whole entry): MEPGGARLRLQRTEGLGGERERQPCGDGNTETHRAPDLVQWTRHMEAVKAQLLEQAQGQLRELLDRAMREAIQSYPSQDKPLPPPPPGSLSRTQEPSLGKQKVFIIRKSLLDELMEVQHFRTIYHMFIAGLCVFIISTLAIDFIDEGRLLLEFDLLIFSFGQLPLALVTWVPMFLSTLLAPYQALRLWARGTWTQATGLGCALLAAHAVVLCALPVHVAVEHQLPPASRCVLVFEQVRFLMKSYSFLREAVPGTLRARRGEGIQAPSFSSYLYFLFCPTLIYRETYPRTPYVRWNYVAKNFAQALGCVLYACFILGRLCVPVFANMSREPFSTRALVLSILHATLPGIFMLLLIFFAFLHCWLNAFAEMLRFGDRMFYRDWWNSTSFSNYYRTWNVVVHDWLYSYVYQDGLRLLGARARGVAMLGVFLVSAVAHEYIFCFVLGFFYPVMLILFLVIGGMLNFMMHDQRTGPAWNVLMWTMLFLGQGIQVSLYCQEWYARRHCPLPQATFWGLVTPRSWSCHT
Briefly: Inhibition of human full-length flag-tagged ACAT2 expressed in baculovirus infected insect cells using [14C]palmitoyl CoA as substrate up to 10 uM after 10 mins by scintillation counting.

The subject of data set [5] is Rattus norvegicus. Briefly: Toxicity in Sprague-Dawley rat assessed as change in histopathological parameters at 30 mg/kg, po by 14-day multiple-dose toxicity study. Type of data set: organism-based. The arrangement: dose 30 mg/kg, route oral. As to conditions: in vivo. Put shortly:
as §1

The nature of data set [6]: Clearance in Sprague-Dawley rat at 1 mg/kg, iv. In kind it is ADME, organism-based. Details: dose 1 mg/kg, route intravenous. As to conditions: in vivo.
The species named for data set [7] is Rattus norvegicus. Briefly: Inhibition of rat small intestine microsomal MGAT up to 10 uM by TLC technique in presence of monoacylglycerol and [14C] palmitoyl CoA. In kind it is microsomes.
The subject of data set [8] is Rattus norvegicus. Briefly: Reduction in plasma triglyceride level in po dosed Sprague-Dawley rat compound treated 30 mins prior to olive oil administration measured 3 hrs post olive oil administration relative to vehicle-treated control. Type of data set: functional, organism-based. The essentials: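 Animals received vehicle or compound by oral gavage, then olive oil (5 mL/kg) by oral gavage 30 min later. Plasma triglycerides were measured before dosing and 3 h after the oil. The read-out was the change in TG from pre-dose, compared with vehicle-treated animals.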

The nature of data set [9]: Volume of distribution at steady state in beagle dog at 0.5 mg/kg, iv. Type of data set: ADME, organism-based, Canis lupus familiaris. The arrangement: dose 0.5 mg/kg, route intravenous. As to conditions: in vivo, read-out: Vdss.
Data set [10] is described as follows: Oral bioavailability in Sprague-Dawley rat at 2 mg/kg. The settings on record: in vivo. In kind it is ADME, organism-based.
A short description of data set [11]: Clearance in beagle dog at 0.5 mg/kg, iv. Details: dose 0.5 mg/kg, route intravenous. As to conditions: in vivo. In kind it is ADME, organism-based, Canis lupus familiaris.
Data set [12] can be described thus: Volume of distribution at steady state in Sprague-Dawley rat at 1 mg/kg, iv. Details: dose 1 mg/kg, route intravenous. As to conditions: in vivo, read-out: Vdss. Type of data set: ADME, organism-based.
A short description of data set [13]: Inhibition of mouse liver microsomal GPAT by TLC technique in presence of glycerol-3-phosphate and [14C] palmitoyl CoA. (Microsomes from liver hold many membrane-bound enzymes, among them those of drug oxidation.)
Data set [14] can be described thus: AUC in cynomolgus monkey at 30 mg/kg/day, po qd. In kind it is ADME, organism-based, Macaca fascicularis. The arrangement: route oral. As to conditions: plasma. The essentials: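 Cynomolgus monkeys dosed orally once daily at 10 or 30 mg/kg for 21 days in a multiple-dose toxicity study. Plasma AUC was reported, with ALT/AST levels, QTc intervals and clinical and histopathological findings monitored.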

Data set [15] in a line: Half life in cynomolgus monkey at 0.5 mg/kg, iv. As to conditions: in vivo. In kind it is ADME, organism-based, Macaca fascicularis. Details: dose 0.5 mg/kg, route intravenous.
Data set [16] is described as follows: Half life in beagle dog at 0.2 mg/kg, iv. In kind it is ADME, organism-based, Canis lupus familiaris. The arrangement: dose 0.2 mg/kg, route intravenous. The settings on record: in vivo.
The test system of data set [17] is Rattus norvegicus. Briefly: Toxicity in Sprague-Dawley rat assessed as sebaceous gland atrophy at 30 to 100 mg/kg, po qd by 14-day multiple-dose toxicity study. In kind it is organism-based. As to conditions: in vivo. Details: dose 30-100 mg/kg, route oral. The essentials: as §1
The nature of data set [18]: AUC in CD1 mouse at 0.3 mg/kg, po. Type of data set: ADME, organism-based. The arrangement: dose 0.3 mg/kg, route oral. The settings on record: plasma.
The nature of data set [19]: Clearance in beagle dog at 0.2 mg/kg, iv. In kind it is ADME, organism-based, Canis lupus familiaris. The arrangement: dose 0.2 mg/kg, route intravenous. The settings on record: in vivo.
Data set [20] in a line: Clearance in cynomolgus monkey at 0.5 mg/kg, iv. In kind it is ADME, organism-based, Macaca fascicularis. The arrangement: dose 0.5 mg/kg, route intravenous. The settings on record: in vivo.
Data set [21] has as its system Cynomolgus monkey. Briefly: Toxicity in cynomolgus monkey assessed as elevation of change in clinical parameters at 10 to 30 mg/kg/day, po qd by 21-day multiple-dose toxicity study relative to control. Type of data set: organism-based, Macaca fascicularis. The arrangement: route oral. The settings on record: in vivo. The essentials: (§2)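 Cynomolgus monkeys were dosed po once daily at 10 and 30 mg/kg for 21 days. ALT and AST levels, QTc intervals, and clinical and histopathological findings were assessed, and plasma AUC was recorded for each dose.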

For data set [22], the system named is Cynomolgus monkey. Briefly: Toxicity in cynomolgus monkey assessed as elevation of AST level at 10 to 30 mg/kg/day, po qd by 21-day multiple-dose toxicity study relative to control. The settings on record: in vivo. Type of data set: organism-based, Macaca fascicularis. The arrangement: route oral. Put shortly: as §2
In data set [23] the test system is Cynomolgus monkey. Briefly: Toxicity in cynomolgus monkey assessed as elevation of change in histopathological parameters at 10 to 30 mg/kg/day, po qd by 21-day multiple-dose toxicity study relative to control. In kind it is organism-based, Macaca fascicularis. The settings on record: in vivo. Details: route oral. The essentials: as §2
Data set [24] in a line: AUC in cynomolgus monkey at 5 mg/kg, po. Details: dose 5 mg/kg, route oral. The settings on record: plasma. In kind it is ADME, organism-based, Macaca fascicularis.
The target of data set [25] is T2, Diacylglycerol O-acyltransferase 2 (Homo sapiens, UniProt Q96PD7).
T2 sequence (Q96PD7 whole entry): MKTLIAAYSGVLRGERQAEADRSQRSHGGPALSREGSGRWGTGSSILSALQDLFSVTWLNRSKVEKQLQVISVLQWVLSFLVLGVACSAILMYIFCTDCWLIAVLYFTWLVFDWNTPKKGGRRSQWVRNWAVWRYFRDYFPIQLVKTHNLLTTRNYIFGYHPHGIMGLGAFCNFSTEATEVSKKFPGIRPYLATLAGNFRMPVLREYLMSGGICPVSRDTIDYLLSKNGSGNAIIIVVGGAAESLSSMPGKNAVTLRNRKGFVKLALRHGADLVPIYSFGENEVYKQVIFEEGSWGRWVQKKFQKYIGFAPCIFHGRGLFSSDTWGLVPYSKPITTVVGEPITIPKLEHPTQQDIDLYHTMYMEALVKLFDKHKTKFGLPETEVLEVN
Briefly: Inhibition of human liver flag-tagged DGAT2 expressed in baculovirus infected insect cells after 2 hrs by SPA.

The nature of data set [26]: Volume of distribution at steady state in Sprague-Dawley rat at 0.7 mg/kg, iv. The settings on record: in vivo, read-out: Vdss. Type of data set: ADME, organism-based. Details: dose 0.7 mg/kg, route intravenous.
Data set [27] concerns Cynomolgus monkey. Briefly: Toxicity in cynomolgus monkey assessed as elevation of ALT level at 10 to 30 mg/kg/day, po qd by 21-day multiple-dose toxicity study relative to control. The arrangement: route oral. The settings on record: in vivo. In kind it is organism-based, Macaca fascicularis. Put shortly: as §2
Data set [28] can be described thus: AUC in Sprague-Dawley rat at 5 mg/kg, po. Type of data set: ADME, organism-based. The arrangement: dose 5 mg/kg, route oral. The settings on record: plasma.
Data set [29] addresses T3, Sterol O-acyltransferase 2 (Homo sapiens, UniProt O75908).
T3 sequence (O75908 whole entry): T1 sequence (whole entry)
Briefly: Inhibition of human full-length flag-tagged ACAT2 expressed in baculovirus infected insect cells using [14C]palmitoyl CoA as substrate after 10 mins by scintillation counting.

Data set [30] in a line: Oral bioavailability in cynomolgus monkey at 5 mg/kg. Type of data set: ADME, organism-based, Macaca fascicularis. As to conditions: in vivo.
Data set [31] deals with Rattus norvegicus. Briefly: Toxicity in Sprague-Dawley rat assessed as change in clinical parameters at 10 mg/kg, po qd by 14-day multiple-dose toxicity study. In kind it is organism-based. The arrangement: dose 10 mg/kg, route oral. As to conditions: in vivo. The essentials:
as §1

For orientation: AUC means concentration integrated over time. The half-life is the time needed for the level to fall by half in the phase considered. Usually clearance stands for the rate of elimination divided by the concentration. The term bioavailability denotes the share of a dose that reaches the circulation, judged against a reference dose that is usually intravenous. Turning to `CC1(C)Oc2ncnc(N)c2N=C1c1ccc([C@H]2CC[C@H](CC(=O)O)CC2)cc1`, the AUC in [1] turned out to be 913 µM·h. Besides, the Activity entry in the data set on Rattus norvegicus [2] is “Non-toxic”; in the data set on Rattus norvegicus [5], “Non-toxic”; in the data set on Rattus norvegicus [8], “Dose-dependent effect”. This compound also gave a half-life in data set [3] of 1.8 h. The inhibition result (in data set [4]; in the data set filed under Rattus norvegicus [7]) was “inactive” throughout. The results for the clearance in data set [6] and in data set [11] were 9.17 mL/min/kg and 11 mL/min/kg, respectively. Further, the Vd in [9] was found to be 1.9 L/kg; in [12], 1.65 L/kg. For the same compound, the bioavailability in data set [10] came out at 30%.
The term IC50 denotes the concentration that inhibits the measured activity by half. On to `CC1(C)Oc2nc(C(F)(F)F)nc(N)c2N=C1c1ccc2c(c1)CC[C@]21CC[C@@H](CC(=O)O)CC1`, for which the IC50 in data set [13], in data set [25] and in [29] was over 10 µM in each case. The AUC in [14] amounted to 2560 µM·h; in data set [18] it was 341 ng·h/mL; in data set [24], 252000 ng·h/mL; in [28] it was 22900 ng·h/mL. Besides, the half-life in [15] is 15.4 h; in data set [16], 1.1 h. The Activity result in the data set with Rattus norvegicus [17] was “Toxic”; with Cynomolgus monkey [21] it was “Non-toxic”; in the data set with Cynomolgus monkey [22], “Non-toxic”; in the data set on Cynomolgus monkey [23] it was “Non-toxic”; in the data set with Cynomolgus monkey [27], “Non-toxic”; in the data set with Rattus norvegicus [31] it was “Non-toxic”. The values for the clearance in data set [19] and in data set [20] were 2.33 mL/min/kg and 0.333 mL/min/kg, respectively. Besides, the Vd in [26] was 1.1 L/kg. Besides, in data set [30], the bioavailability was determined as 99%.
